# Laboratory results: article PMC8373685 (European journal of medicinal chemistry, 2021)
# How the values were obtained:
# [1] = tested on: TNFα-induced IKKβ-mediated NFκB activity; experiment: κB luciferase reporter assay; assay type: cell-based; details: for inhibition of TNFα-induced NFκB activity (SAR, in words): A549 luciferase reporter
# [2] = tested on: caspase 3/7 activity in MiaPaCa2 cells; experiment: Caspase 3/7 assay; assay type: cell-based; details: 10 μM, 24h
# Method in brief: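 MiaPaCa2 cells were exposed to test compound for 24 h at 0.1% final DMSO, n=3. At 21 h, alamarBlue (1/10 well volume) was added for 3 h and fluorescence read at 560ex/590em. Plates equilibrated 15 min at room temperature, then Caspase-Glo reagent was added and luminescence read 2 h later. Value = (luminescence×100/fluorescence)/DMSO average.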
# MiaPaCa2 = experiment: Growth inhibition assay; assay type: cell-based
# Method in brief: (§1)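 Cell viability was read with PrestoBlue after 72 h incubation with test compound, n=3. Data are average ± SEM.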
# T3M4 = experiment: Growth inhibition assay; assay type: cell-based; details: 3-day cell growth assay
# Method in brief: as §1
# MiaPaCa2 cells [3] = experiment: Live/dead cell assay; assay type: cell-based; details: 5 and 10 μM for 24h
# MiaPaCa2 cells [4] = experiment: Colony formation assay; assay type: cell-based; details: 5 μM; compared to DMSO treated cells
# Method in brief: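 MiaPaCa2 cells (1.0×10³) were seeded in 6-well plates and treated 24 h. They were then washed and grown 8–10 days, with medium changed every 3 days. Cells were fixed in 4% paraformaldehyde 15 min and stained with 0.5% crystal violet 2 h at room temperature. Colonies were counted in triplicate from 10x bright-field images against vehicle (DMSO); unpaired t-test.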
# MiaPaCa2 cells [5] = experiment: Cell scratch; assay type: cell-based; details: 5 μM at 24 and 48h; compared to DMSO
# [6] = Pharmacokinetic studies in mice; assay type: in vivo, CD1 mice
# Method in brief: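 CD1 mice received test compound orally at 20 mg/kg in DMSO:PEG400:H₂O 1:4:5, or intravenously at 10 mg/kg in DMSO:PEG400:H₂O 1:5:4. Mice were sacrificed at 0.083–24 h (8 time points) and plasma analysed by LC/MS/MS with carbamazepine as internal standard. PK parameters came from non-compartmental analysis; oral bioavailability was derived from oral versus intravenous AUC.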
# [7] = tested on: MiaPaCa2 cells subcutaneously implanted; experiment: Pancreatic tumor xenograft model; assay type: in vivo, athymic nude mice; details: treated versus vehicle, n = 5
# Method in brief: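 MiaPaCa2 cells (2.5×10⁶, Matrigel 2:1) were implanted s.c. in the flank of athymic nude mice and randomized at day 20 (n=6/group). Arms: vehicle, test compound 40 mg/kg orally daily, gemcitabine 15 mg/kg i.p. every 72 h, or combination. Mice were sacrificed after day 27. On FFPE tumors, Ki-67 was scored as % positive cells over 4 fields, and p-IKKβ by IHC histoscore (proportion 1–5 × intensity 0–3); n=5, unpaired t-test.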
compound,measurement,setting,value
"Cn1cc(-c2cnc3ccc(NC(=O)Nc4ccc(F)c(Br)c4)cc3c2)cn1 [compound 85, 1-(3-bromo-4-fluorophenyl)-3-(3-(1-methyl-1H-pyrazol-4-yl)quinolin-6-yl)urea]","inhibition of TNFα-induced NFκB activity (SAR, in words)",[1]; screened at 10μM,loss of activity
1-(4-fluoro-3-(trifluoromethoxy)phenyl)-3-(3-(1-methyl-1H-pyrazol-4-yl)quinoxalin-6-yl)urea [compound 83],"inhibition of TNFα-induced NFκB activity (SAR, in words)",[1]; screened at 10μM,further improved
1-(4-fluoro-3-methoxyphenyl)-3-(3-(1-methyl-1H-pyrazol-4-yl)quinoxalin-6-yl)urea [compound 82],"inhibition of TNFα-induced NFκB activity (SAR, in words)",[1]; screened at 10μM,activity was restored
1-(3-chloro-4-fluorophenyl)-3-(3-(1-methyl-1H-pyrazol-4-yl)quinoxalin-6-yl)urea [compound 80],potency in NFκB screen relative to 13–197,[1]; screened at 10μM,~ 3 fold
1-(4-fluoro-3-methylphenyl)-3-(3-(1-methyl-1H-pyrazol-4-yl)quinoxalin-6-yl)urea [compound 81],"inhibition of TNFα-induced NFκB activity (SAR, in words)",[1]; screened at 10μM,dramatically reduced the activity
"Cn1ccc(-c2cnc3ccc(NC(=O)Nc4ccc(F)c(Br)c4)cc3n2)c1 [compound 86, 1-(3-bromo-4-fluorophenyl)-3-(3-(1-methyl-1H-pyrrol-3-yl)quinoxalin-6-yl)urea]","inhibition of TNFα-induced NFκB activity (SAR, in words)",[1]; screened at 10μM,loss of activity
1-(4-fluoro-3-(trifluoromethyl)phenyl)-3-(3-(1-methyl-1H-pyrazol-4-yl)quinoxalin-6-yl)urea [compound 84],"IC50 ratio versus 13–197, TNFα-induced NFκB inhibition",[1]; 84 versus reported value for 13–197,~ 2.5 fold
same,IC50,"[1]; read-out: IC50, TNFα-induced IKKβ-mediated NFκB activity, dose-response, dual luciferase reporter assay, n = 3",3.3 ± 0.5 µM
same,"inhibition of TNFα-induced NFκB activity (SAR, in words)",[1]; screened at 10μM,most potent inhibitor
same,caspase 3/7 activation,[2],most potently induced caspase activation
same,caspase 3/7 induction relative to 13–197,[2],~ 4 fold
same,growth inhibition,"MiaPaCa2; 3-day cell growth assay, MiaPaCa2",low-μM potency
same,potency in inhibiting pancreatic cancer cell growth relative to 13–197,MiaPaCa2; cell line not specified at place,~ 4 fold
same,growth inhibition,T3M4,low-μM potency
same,cell death in live/dead assay,MiaPaCa2 cells [3],induced MiaPaCa2 cell death in a dose-dependent manner
same,inhibition of colony forming ability,MiaPaCa2 cells [4],> 50%
same,inhibition of cell migration,MiaPaCa2 cells [5],more effective inhibiting the migration of PDAC cells
same,increase in oral bioavailability (%F) relative to 13–197,[6],~ 5.7 fold
same,intravenous exposure (AUC0−∞) relative to oral exposure,[6]; 10 mg/kg intravenous versus 20 mg/kg oral,~ 2.8 fold
same,Tmax and Cmax relative to 13–197,[6]; 20 mg/kg oral,~ 2.5 times
same,exposure (AUC0−∞) relative to 13–197,[6]; 20 mg/kg oral,~ 4.3 fold
same,p-IKKβ levels in tumor tissue,[7]; immunohistochemistry,reduction in p-IKKβ levels
same,Ki67 staining (proliferation index) in tumor tissue,[7],reduction in Ki67 staining
1-(3-(1-methyl-1H-pyrazol-4-yl)quinoxalin-6-yl)-3-(3-(trifluoromethyl)phenyl)urea [compound 79],"inhibition of TNFα-induced NFκB activity (SAR, in words)",[1]; screened at 10μM,further improvement of activity
